Reference: paper PMC3361693 (Chemistry & biology, 2012)
Converted amounts (≈) assume the structure as drawn. Where two headings read alike, the source gives them in different places.

What was measured:
[1] = Cytotoxicity / cell survival in Raw264.7 cells; settings: mouse
[2] = system: NO production by LPS-stimulated RAW264.7 murine macrophages; assay: Inhibition of NO production by LPS-stimulated murine macrophages; format: cell-based; settings: Mus musculus
V. harveyi BB120 [3] = assay: microbe, parasite or virus in culture; format: cell-based, Vibrio harveyi
E. coli JB525 [4] = assay: QS inhibition: GFP production in E. coli JB525; format: cell-based, Escherichia coli
IL-1β = assay: qRT-PCR transcript level in LPS-stimulated RAW 264.7 cells: IL-1β; format: cell-based, murine; settings: after 6 h of treatment
How it was run: (§1)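 Murine RAW264.7 macrophages were LPS-stimulated and treated with the test compound for 6 h, alongside untreated LPS-stimulated cells. RNA was isolated and reverse-transcribed to cDNA. Transcripts of TNF-α, IL-1β, IL-6 and iNOS were quantified by qRT-PCR and expressed as fold change versus untreated cells. Three replicates were run, reported as mean ± standard deviation, with Student's t-test (p < 0.05).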

IL-6 = assay: qRT-PCR transcript level in LPS-stimulated RAW 264.7 cells: IL-6; format: cell-based, murine; settings: after 6 h of treatment
How it was run: as §1

TNF-α = assay: qRT-PCR transcript level in LPS-stimulated RAW 264.7 cells: TNF-α; format: cell-based, murine; settings: after 6 h of treatment
How it was run: as §1

Raw264.7 cells = assay: Cytotoxicity / cell survival in Raw264.7 cells; settings: for IC50: read-out: Cytotoxicity in Raw264.7 cells (IC50), Raw264.7 cells
E. coli JB525 [5] = assay: Growth inhibitory; format: cell-based, Escherichia coli
V. harveyi BB120 [6] = assay: Growth inhibitory; format: cell-based, Vibrio harveyi
iNOS = assay: qRT-PCR transcript level in LPS-stimulated RAW 264.7 cells: iNOS; format: cell-based, murine; settings: after 6 h of treatment
How it was run: as §1

[7] = RAW264.7, read-out: NO inhibition (IC50), dash with footnote b
[8] = Vibrio harveyi, read-out: QS inhibition (IC50) V. harveyi, dash with footnote d
[9] = Escherichia coli, read-out: QS inhibition (IC50) E. coli, dash with footnote d
[10] = read-out: QS inhibition (IC50) V. harveyi, inhibition of bioluminescence, V. harveyi BB120
[11] = read-out: QS inhibition (IC50) E. coli, inhibition of GFP production, E. coli JB525, OHHL autoinducer
[12] = RAW264.7, read-out: NO inhibition (IC50 ± SD)
[13] = Vibrio harveyi, read-out: QS inhibition (IC50) V. harveyi
[14] = Escherichia coli, read-out: QS inhibition (IC50) E. coli

O=C1OCCC1O (racemic) [Compound 6, (R/S)-2-hydroxy-γ-butyrolactone]
IC50 [1]: > 98 µM | IC50 [2, 7]: > 30 µg/mL | IC50 (V. harveyi BB120 [3]; [8]): > 125 µg/mL | IC50 (E. coli JB525 [4]; [9]): > 125 µg/mL

O=C(/C=C/CCl)O[C@@H]1COC(=O)C1 [Compound 1, Honaucin A]
reduction in transcripts of IL-1β (IL-1β): −154.6 fold | reduction in transcripts of IL-6 (IL-6): −19.0 fold | reduction in transcripts of TNF-α (TNF-α): −9.3 fold | therapeutic window between NO inhibitory effect and cytotoxicity (Raw264.7 cells; RAW264.7 cells, cytotoxicity IC50 vs NO inhibition IC50): greater than ten-fold | IC50 (Raw264.7 cells): > 49 µM | growth inhibitory effects: none observed up to concentration (E. coli JB525 [5]): > 610 µM | growth inhibitory effects: none observed up to concentration (V. harveyi BB120 [6]): > 610 µM | IC50 (V. harveyi BB120 [3]; [10]): 5.6 µM | IC50 (E. coli JB525 [4]; [11]): 38.5 µM | reduction in transcripts of iNOS (iNOS): −11.8 fold

O=C(O)/C=C/CBr [Compound 14, 4-bromocrotonic acid]
IC50 ([1]; RAW264.7 macrophage cells): 35 µM | MIC (antibiotic effect) (E. coli JB525 [5]): 188 µM (≈ 31 µg/mL) | IC50 [2, 12]: 3.5 ± 0.5 µM | IC50 (V. harveyi BB120 [3]; [13]): 10.5 µM

O=C(O)/C=C/CF [Compound 13, 4-fluorocrotonic acid]
IC50 [1]: > 288 µM | IC50 [2, 12]: 11.6 ± 4.3 µM | IC50 (V. harveyi BB120 [3]; [13]): 167 µM | IC50 (E. coli JB525 [4]; [14]): > 304 µM

O=C(O)/C=C/CI [Compound 15, 4-iodocrotonic acid]
IC50 ([1]; RAW264.7 macrophage cells): 10 µM | MIC (antibiotic effect) (E. coli JB525 [5]): 18 µM (≈ 3.82 µg/mL) | growth inhibitory effects: none observed up to concentration (V. harveyi BB120 [6]): > 32 µM | IC50 [2, 12]: 1.2 ± 0.2 µM | IC50 (V. harveyi BB120 [3]; [13]): 1.2 µM

O=C(O)/C=C/CCl [Compound 7, 4-chlorocrotonic acid]
IC50 ([1]; RAW264.7 macrophage cells): 80 µM | IC50 [2, 12]: 28 ± 4.3 µM | IC50 (V. harveyi BB120 [3]; [13]): 72.5 µM | IC50 (E. coli JB525 [4]; [14]): 152 µM

C/C=C/C(=O)O [Compound 9, crotonic acid]
IC50 ([1]; RAW264.7 macrophage cells): > 116 µM | IC50 [2, 7]: > 30 µg/mL | IC50 [2, 12]: > 116 µM | IC50 (V. harveyi BB120 [3]; [8]): > 125 µg/mL | IC50 (E. coli JB525 [4]; [9]): > 125 µg/mL

O=C(/C=C/CCl)O[C@H]1COC(=O)C1 [Compound 17, epi-honaucin A]
IC50 (Raw264.7 cells): > 49 µM | IC50 (V. harveyi BB120 [3]; [10]): 22.1 µM | IC50 (E. coli JB525 [4]; [11]): 260 µM

O=C1C[C@H](O)CO1 [Compound 4, (S)-3-hydroxy-γ-butyrolactone]
IC50 [1]: > 98 µM | IC50 (V. harveyi BB120 [3]; [8]): > 125 µg/mL | IC50 (E. coli JB525 [4]; [9]): > 125 µg/mL

O=C1C[C@@H](O)CO1 [Compound 5, (R)-3-hydroxy-γ-butyrolactone]
IC50 [1]: > 98 µM | IC50 (V. harveyi BB120 [3]; [8]): > 125 µg/mL | IC50 (E. coli JB525 [4]; [9]): > 125 µg/mL

COC(=O)C[C@H](O)COC(=O)/C=C/CCl [Compound 3, Honaucin C]
IC50 (Raw264.7 cells): 30 µM | growth inhibitory effects: none observed up to concentration (E. coli JB525 [5]): > 483 µM | growth inhibitory effects: none observed up to concentration (V. harveyi BB120 [6]): > 483 µM | IC50 (V. harveyi BB120 [3]; [10]): 14.6 µM | IC50 (E. coli JB525 [4]; [11]): 576 µM

CCOC(=O)C[C@H](O)COC(=O)/C=C/CCl [Compound 2, Honaucin B]
IC50 (Raw264.7 cells): 16 µM | growth inhibitory effects: none observed up to concentration (E. coli JB525 [5]): > 458 µM | growth inhibitory effects: none observed up to concentration (V. harveyi BB120 [6]): > 458 µM | IC50 (V. harveyi BB120 [3]; [10]): 17.6 µM | IC50 (E. coli JB525 [4]; [11]): 908 µM
